Measurements as given in ChEMBL document CHEMBL1145632, “Sulfamoyl benzamides as novel CB2 cannabinoid receptor ligands” (Bioorg Med Chem Lett, 2008).
Active and inactive are the calls of the source.

Columns and labels:
Cannabinoid receptor 2 [1] = molecular target: T1, Cannabinoid receptor 2 (Homo sapiens, UniProt P34972); experiment: Agonist activity at human cloned CB2 receptor by [35S]GTP-gamma-S binding assay; assay type: functional
Procedure, shortened: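 Stimulation of [35S]GTPγS binding used 25 µg membrane protein from cells expressing cloned human CB2. Mix: 100–150 pM [35S]GTPγS, 150 mM NaCl, 45 mM MgCl2, 3 µM GDP, 0.4 mM DTT, 1.0 mM EGTA, 1 mg/mL fatty-acid-free BSA in 50 mM Tris-HCl pH 7.0. Incubation was 6 h at room temperature, read by scintillation. Stimulation over basal (no agonist) is expressed as % of 10 µM WIN55212-2.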

Cannabinoid receptor 2 [2] = molecular target: T1, Cannabinoid receptor 2; experiment: Displacement of [3H]CP-55940 from human cloned CB2 receptor
Procedure, shortened: (§1)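 Competition binding of 0.2–0.6 nM [3H]CP55940 to membranes from cells expressing cloned human CB1 or CB2 receptors. Buffer: 50 mM Tris-HCl pH 7.0, 5.0 mM MgCl2, 1.0 mM EGTA, 1.0 mg/mL fatty-acid-free BSA. Incubation was 120 min at 30 °C for CB1 and 60 min at room temperature for CB2. Samples were filtered and counted by scintillation. Nonspecific binding was set with 10 µM WIN55212-2. Ratio is Ki CB1/Ki CB2.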

Homo sapiens [3] = species: Homo sapiens; experiment: Selectivity ratio of EC50 for human cloned CB1 receptor to EC50 for human cloned CB2 receptor
Cannabinoid receptor 1 [4] = molecular target: T2, Cannabinoid receptor 1 (Homo sapiens, UniProt P21554); experiment: Displacement of [3H]CP-55940 from human cloned CB1 receptor; procedure, shortened: as §1
Cannabinoid receptor 1 [5] = molecular target: T2, Cannabinoid receptor 1; experiment: Agonist activity at human cloned CB1 receptor by [35S]GTPgammaS binding assay; assay type: functional
Homo sapiens [6] = species: Homo sapiens; experiment: Selectivity ratio of Ki for human cloned CB1 receptor to Ki for human cloned CB2 receptor; procedure, shortened: as §1
Rattus norvegicus [7] = experiment: Antiallodynic effect in rat hind paw incision-induced nociception model at 3 mg/kg, sc; assay type: functional, organism-based; set-up: dose 3 mg/kg
Procedure, shortened: (§2)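 Rats with L5 spinal nerve ligation or hindpaw incision were dosed as stated. Read-out was paw-withdrawal threshold of the left hindpaw, reported as group mean ± SEM. Groups were compared by one-way ANOVA with protected t-test against the vehicle-treated surgery group.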

Rattus norvegicus [8] = experiment: Reversal of nerve injury-induced tactile allodynia in rat L5 spinal nerve ligation-induced nociception model at 3 mg/kg, ip; assay type: functional, organism-based; set-up: dose 3 mg/kg; procedure, shortened: as §2
Rattus norvegicus [9] = experiment: Antiallodynic effect in rat hind paw incision-induced nociception model at 30 mg/kg, ip; assay type: functional, organism-based; set-up: dose 30 mg/kg
Rattus norvegicus [10] = experiment: Toxicity in rat assessed as induction of catalepsy at 10 mg/kg, ip; assay type: organism-based; set-up: dose 10 mg/kg, route intraperitoneal; settings: in vivo
Rattus norvegicus [11] = experiment: Toxicity in rat assessed as induction of catalepsy at 6 mg/kg, ip; assay type: organism-based; set-up: dose 6 mg/kg, route intraperitoneal; settings: in vivo
Rattus norvegicus [12] = experiment: Toxicity in rat assessed as behavioral side effects upto 10 mg/kg, ip; assay type: organism-based; set-up: dose 10 mg/kg, route intraperitoneal; settings: in vivo
Rattus norvegicus [13] = experiment: Antiallodynic effect in rat hind paw incision-induced nociception model at 100 mg/kg, ip; assay type: functional, organism-based; set-up: dose 100 mg/kg
Rattus norvegicus [14] = experiment: Antiallodynic effect in rat hind paw incision-induced nociception model at 10 mg/kg, ip; assay type: functional, organism-based; set-up: dose 10 mg/kg; procedure, shortened: as §2
Rattus norvegicus [15] = experiment: Reversal of nerve injury-induced tactile allodynia in rat L5 spinal nerve ligation-induced nociception model at 60 mg/kg, ip; assay type: functional, organism-based; set-up: dose 60 mg/kg; procedure, shortened: as §2
Cannabinoid receptor 1 [16] = molecular target: T2, Cannabinoid receptor 1; experiment: Displacement of [3H]CP-55940 from human cloned CB1 receptor at 10 uM

T1 sequence (P34972 whole entry): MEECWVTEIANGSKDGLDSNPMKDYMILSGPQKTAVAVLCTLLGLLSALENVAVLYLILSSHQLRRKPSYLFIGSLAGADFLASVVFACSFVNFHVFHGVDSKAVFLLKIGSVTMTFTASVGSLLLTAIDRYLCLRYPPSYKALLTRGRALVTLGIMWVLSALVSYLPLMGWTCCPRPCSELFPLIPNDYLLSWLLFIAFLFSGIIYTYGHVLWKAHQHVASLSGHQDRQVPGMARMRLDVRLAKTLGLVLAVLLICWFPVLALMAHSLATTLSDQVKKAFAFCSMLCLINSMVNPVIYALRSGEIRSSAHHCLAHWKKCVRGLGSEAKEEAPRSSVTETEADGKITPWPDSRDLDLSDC
T2 sequence (P21554 whole entry): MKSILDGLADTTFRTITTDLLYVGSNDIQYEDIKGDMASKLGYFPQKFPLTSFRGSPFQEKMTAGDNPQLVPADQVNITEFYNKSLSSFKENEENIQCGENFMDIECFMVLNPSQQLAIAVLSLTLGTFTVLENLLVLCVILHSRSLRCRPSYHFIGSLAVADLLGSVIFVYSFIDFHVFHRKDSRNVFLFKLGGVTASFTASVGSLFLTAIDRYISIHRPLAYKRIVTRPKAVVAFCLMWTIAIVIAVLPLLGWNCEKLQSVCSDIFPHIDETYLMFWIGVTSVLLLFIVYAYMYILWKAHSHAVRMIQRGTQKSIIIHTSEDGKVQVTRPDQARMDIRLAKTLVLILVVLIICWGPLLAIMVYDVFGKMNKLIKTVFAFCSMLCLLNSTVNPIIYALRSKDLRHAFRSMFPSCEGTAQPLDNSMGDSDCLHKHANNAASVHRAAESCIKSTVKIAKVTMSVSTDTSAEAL

## Cc1ccc(C(=O)NC23CC4CC(CC(C4)C2)C3)cc1S(=O)(=O)N1CCOCC1
Cannabinoid receptor 2 [1]
  EC50: 48 nM
Cannabinoid receptor 2 [2]
  Ki: 19 nM
Homo sapiens [3]
  Ratio EC50: 12
Cannabinoid receptor 1 [4]
  Ki: 260 nM
Cannabinoid receptor 1 [5]
  EC50: 570 nM
Homo sapiens [6]
  Ratio Ki: 14

## CC(C)CNC(=O)c1ccc(Br)c(S(=O)(=O)N2CCCCC2)c1
Cannabinoid receptor 2 [2]
  Ki: 410 nM
Cannabinoid receptor 1 [4]
  Ki: > 1000 nM
Homo sapiens [6]
  Ratio Ki: > 2

## CC1(C)[C@H]2CC[C@](C)(C2)[C@@H]1NC(=O)c1ccc(Br)c(S(=O)(=O)N2CCOCC2)c1
Cannabinoid receptor 2 [1]
  EC50: 8.8 nM
Cannabinoid receptor 2 [2]
  Ki: 3.5 nM
Homo sapiens [3]
  Ratio EC50: 64
Cannabinoid receptor 1 [4]
  Ki: 89 nM
Cannabinoid receptor 1 [5]
  EC50: 560 nM
Homo sapiens [6]
  Ratio Ki: 25

## CC1(C)[C@H]2CC[C@](C)(C2)[C@@H]1NC(=O)c1ccc(Br)c(S(=O)(=O)N2CCCC2)c1
Cannabinoid receptor 2 [1]
  EC50: 4.3 nM
Cannabinoid receptor 2 [2]
  Ki: 9.4 nM
Homo sapiens [3]
  Ratio EC50: 51
Cannabinoid receptor 1 [4]
  Ki: 110 nM
Cannabinoid receptor 1 [5]
  EC50: 220 nM
Homo sapiens [6]
  Ratio Ki: 12

## CN(Cc1ccccc1)S(=O)(=O)c1cc(C(=O)NCC(C)(C)C)ccc1Br
Cannabinoid receptor 2 [2]
  Ki: 430 nM
Cannabinoid receptor 1 [4]
  Ki: > 1000 nM
Homo sapiens [6]
  Ratio Ki: > 2

## CN1CC[C@]23c4c5ccc(O)c4O[C@H]2[C@@H](O)C=C[C@H]3[C@H]1C5
Rattus norvegicus [7]
  Activity: Active

## Cc1ccc(C(=O)NC2C3CC4CC(C3)CC2C4)cc1S(=O)(=O)N1CCOCC1 (stereo not drawn)
Cannabinoid receptor 2 [1]
  EC50: 12 nM
Cannabinoid receptor 2 [2]
  Ki: 5.6 nM
Homo sapiens [3]
  Ratio EC50: 23
Cannabinoid receptor 1 [4]
  Ki: 33 nM
Cannabinoid receptor 1 [5]
  EC50: 270 nM
Homo sapiens [6]
  Ratio Ki: 15

## Cc1ccc(C(=O)N[C@H]2CC3CC[C@@]2(C)C3(C)C)cc1S(=O)(=O)N1CCOCC1
Cannabinoid receptor 2 [1]
  EC50: 14 nM
Cannabinoid receptor 2 [2]
  Ki: 8.1 nM
Homo sapiens [3]
  Ratio EC50: 15
Cannabinoid receptor 1 [4]
  Ki: 50 nM
Cannabinoid receptor 1 [5]
  EC50: 210 nM
Homo sapiens [6]
  Ratio Ki: 7

## Cc1ccc(C(=O)N[C@@H]2C(C)(C)[C@H]3CC[C@]2(C)C3)cc1S(=O)(=O)N1CCOCC1
Cannabinoid receptor 2 [1]
  EC50: 4.6 nM
Rattus norvegicus [8]
  Activity: Active
Cannabinoid receptor 2 [2]
  Ki: 3.9 nM
Rattus norvegicus [9]
  Activity: inactive
Rattus norvegicus [10]
  Activity: Non-toxic
Homo sapiens [3]
  Ratio EC50: 120
Rattus norvegicus [11]
  Activity: Non-toxic
Rattus norvegicus [12]
  Activity: Non-toxic
Rattus norvegicus [13]
  Activity: inactive
Cannabinoid receptor 1 [4]
  Ki: 130 nM
Rattus norvegicus [14]
  Activity: Active
Cannabinoid receptor 1 [5]
  EC50: 550 nM
Homo sapiens [6]
  Ratio Ki: 31

## Cc1ccc(C(=O)NCC23CC4CC(CC(C4)C2)C3)cc1S(=O)(=O)N1CCOCC1
Cannabinoid receptor 2 [1]
  EC50: 25 nM
Cannabinoid receptor 2 [2]
  Ki: 10 nM
Homo sapiens [3]
  Ratio EC50: 8
Cannabinoid receptor 1 [4]
  Ki: 91 nM
Cannabinoid receptor 1 [5]
  EC50: 210 nM
Homo sapiens [6]
  Ratio Ki: 9

## O=C(NCc1cccnc1)c1ccc(Br)c(S(=O)(=O)N2CCCCC2)c1
Cannabinoid receptor 2 [2]
  Ki: 320 nM
Cannabinoid receptor 1 [4]
  Ki: 1800 nM
Homo sapiens [6]
  Ratio Ki: 5

## CC(C)CNC(=O)c1ccc(Br)c(S(=O)(=O)N(C)Cc2ccccc2)c1
Cannabinoid receptor 2 [2]
  Ki: 340 nM
Cannabinoid receptor 1 [4]
  Ki: > 1000 nM
Homo sapiens [6]
  Ratio Ki: > 3

## NCC1(CC(=O)O)CCCCC1
Rattus norvegicus [15]
  Activity: Active

## CN(Cc1ccccc1)S(=O)(=O)c1cc(C(=O)N[C@@H]2C(C)(C)[C@H]3CC[C@]2(C)C3)ccc1Br
Cannabinoid receptor 2 [2]
  Ki: 11 nM
Cannabinoid receptor 1 [4]
  Ki: > 1000 nM
Homo sapiens [6]
  Ratio Ki: > 100
Cannabinoid receptor 1 [16]
  inhibition: 33%

## Cc1ccc(C(=O)N[C@H]2C(C)(C)[C@H]3CC[C@]2(C)C3)cc1S(=O)(=O)N1CCOCC1
Cannabinoid receptor 2 [1]
  EC50: 25 nM
Cannabinoid receptor 2 [2]
  Ki: 48 nM
Homo sapiens [3]
  Ratio EC50: 35
Cannabinoid receptor 1 [4]
  Ki: 540 nM
Cannabinoid receptor 1 [5]
  EC50: 880 nM
Homo sapiens [6]
  Ratio Ki: 11

## CC(C)(C)CNC(=O)c1ccc(Br)c(S(=O)(=O)N2CCCC2)c1
Cannabinoid receptor 2 [2]
  Ki: 400 nM
Cannabinoid receptor 1 [4]
  Ki: 2000 nM
Homo sapiens [6]
  Ratio Ki: 5

## Cc1ccc(C(=O)NCC(C)(C)C)cc1S(=O)(=O)N1CCOCC1
Cannabinoid receptor 2 [1]
  EC50: 1800 nM
Cannabinoid receptor 2 [2]
  Ki: 390 nM
Cannabinoid receptor 1 [4]
  Ki: > 1000 nM
Cannabinoid receptor 1 [5]
  EC50: > 1000 nM
Homo sapiens [6]
  Ratio Ki: > 3

## Cc1ccc(C(=O)NC2C(C)CCCC2C)cc1S(=O)(=O)N1CCOCC1 (stereo not drawn)
Cannabinoid receptor 2 [1]
  EC50: 44 nM
Cannabinoid receptor 2 [2]
  Ki: 92 nM
Homo sapiens [3]
  Ratio EC50: 12
Cannabinoid receptor 1 [4]
  Ki: 470 nM
Cannabinoid receptor 1 [5]
  EC50: 540 nM
Homo sapiens [6]
  Ratio Ki: 5

## Cc1ccc(C(=O)NC(C)C23CC4CC(CC(C4)C2)C3)cc1S(=O)(=O)N1CCOCC1 (stereo not drawn)
Cannabinoid receptor 2 [1]
  EC50: 9.3 nM
Cannabinoid receptor 2 [2]
  Ki: 6.3 nM
Homo sapiens [3]
  Ratio EC50: 31
Cannabinoid receptor 1 [4]
  Ki: 77 nM
Cannabinoid receptor 1 [5]
  EC50: 290 nM
Homo sapiens [6]
  Ratio Ki: 5

## Cc1ccc(C(=O)NC(C)C(C)(C)C)cc1S(=O)(=O)N1CCOCC1 (stereo not drawn)
Cannabinoid receptor 2 [1]
  EC50: 125 nM
Cannabinoid receptor 2 [2]
  Ki: 180 nM
Homo sapiens [3]
  Ratio EC50: 19
Cannabinoid receptor 1 [4]
  Ki: 1300 nM
Cannabinoid receptor 1 [5]
  EC50: 2400 nM
Homo sapiens [6]
  Ratio Ki: 9

## O=C(NCc1ccccc1)c1ccc(Br)c(S(=O)(=O)N2CCCCC2)c1
Cannabinoid receptor 2 [2]
  Ki: 360 nM
Cannabinoid receptor 1 [4]
  Ki: 1100 nM
Homo sapiens [6]
  Ratio Ki: 3

## CC(C)(C)CNC(=O)c1ccc(Br)c(S(=O)(=O)N2CCOCC2)c1
Cannabinoid receptor 2 [2]
  Ki: 450 nM
Cannabinoid receptor 1 [4]
  Ki: 1300 nM
Homo sapiens [6]
  Ratio Ki: 3

## CC1(C)[C@H]2CC[C@](C)(C2)[C@@H]1NC(=O)c1ccc(Br)c(S(=O)(=O)N2CCCCC2)c1
Cannabinoid receptor 2 [1]
  EC50: 6.6 nM
Cannabinoid receptor 2 [2]
  Ki: 13 nM
Homo sapiens [3]
  Ratio EC50: 42
Cannabinoid receptor 1 [4]
  Ki: 93 nM
Cannabinoid receptor 1 [5]
  EC50: 280 nM
Homo sapiens [6]
  Ratio Ki: 7

## CC(C)(C)CNC(=O)c1ccc(Br)c(S(=O)(=O)N2CCCCC2)c1
Cannabinoid receptor 2 [2]
  Ki: 100 nM
Cannabinoid receptor 1 [4]
  Ki: 1300 nM
Homo sapiens [6]
  Ratio Ki: 13

## Cc1ccc(C(=O)NC(C(C)(C)C)C(C)(C)C)cc1S(=O)(=O)N1CCOCC1
Cannabinoid receptor 2 [1]
  EC50: 21 nM
Cannabinoid receptor 2 [2]
  Ki: 34 nM
Homo sapiens [3]
  Ratio EC50: 44
Cannabinoid receptor 1 [4]
  Ki: 310 nM
Cannabinoid receptor 1 [5]
  EC50: 920 nM
Homo sapiens [6]
  Ratio Ki: 9

## COc1cccc(CNC(=O)c2ccc(Br)c(S(=O)(=O)N3CCCCC3)c2)c1
Cannabinoid receptor 2 [2]
  Ki: 200 nM
Cannabinoid receptor 1 [4]
  Ki: 1400 nM
Homo sapiens [6]
  Ratio Ki: 7
